According to ChEMBL document CHEMBL3860087, “New Broad-Spectrum Antibacterial Amphiphilic Aminoglycosides Active against Resistant Bacteria: From Neamine Derivatives to Smaller Neosamine Analogues” (J Med Chem, 2016):
≈ marks a conversion by molar mass, not a printed value.

Key:
Mus musculus [1] = organism: Mus musculus; test: (§1) Cytotoxicity against mouse J774 cells assessed as cell viability at 10 uM after 24 hrs by MTT assay relative to control; format: toxicity, cell-based; conditions: j774, 24 h, 10 µM
Summary of the method: (§2)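 Murine J774 macrophages exposed 24 h to 10 or 30 μM compound, then 1 h with 0.2 mg/mL MTT; reaction stopped with DMSO, OD read at 570 nm as metabolic-activity viability. Number of independent experiments given per value.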

Mus musculus [2] = organism: Mus musculus; test: (§3) Cytotoxicity against mouse J774 cells assessed as cell viability at 30 uM after 24 hrs by MTT assay relative to control; format: toxicity, cell-based; conditions: j774, 24 h, 30 µM; summary of the method: as §2
[3] = as §1; format: toxicity, cell-based; conditions: J774 cells, read-out: Activity; summary of the method: as §2
Staphylococcus aureus [4] = test: Antibacterial activity against NorA expressing Staphylococcus aureus 1 by microdilution method
Staphylococcus aureus [5] = test: Antibacterial activity against Staphylococcus aureus ATCC 25923 by microdilution method; format: functional
Summary of the method: (§4)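 Broth microdilution per CLSI in cation-adjusted Mueller–Hinton broth. Strains were grown overnight at 37 °C on trypticase soy agar, and a fresh culture was used. Starting inoculum was 10^6 cells.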

[6] = as §3; format: toxicity, cell-based; conditions: J774 cells, read-out: Activity; summary of the method: as §2
Klebsiella pneumoniae = test: Antibacterial activity against Klebsiella pneumoniae ATCC 700603 by microdilution method; format: functional
Summary of the method: (§5)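 Strains grown overnight at 37 °C on trypticase soy agar; MIC by broth microdilution from fresh culture in cation-adjusted Mueller–Hinton broth, starting inoculum 10^6 cells, following CLSI recommendations.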

Escherichia coli [7] = test: microbe, parasite or virus in culture; conditions: ATCC 25922
Pseudomonas aeruginosa [8] = test: Antibacterial activity against Pseudomonas aeruginosa ATCC 27853 by microdilution method; format: functional; summary of the method: as §5
Escherichia coli [9] = test: Antibacterial activity against ANT2''-IA expressing Escherichia coli L8058.1 by microdilution method; format: functional; summary of the method: as §5
Escherichia coli [10] = test: Antibacterial activity against AAC6'-IB expressing Escherichia coli PAZ505H8101 by microdilution method; format: functional; summary of the method: as §5
Staphylococcus aureus [11] = test: Antibacterial activity against healthcare-acquired methicillin-resistant Staphylococcus aureus ATCC 33592 by microdilution method; format: functional; summary of the method: as §4
Acinetobacter lwoffii [12] = test: Antibacterial activity against APH3'-VIA expressing Acinetobacter lwoffii AI.88-483 by microdilution method; format: functional; summary of the method: as §5
Pseudomonas aeruginosa [13] = test: Antibacterial activity against MexXY expressing Pseudomonas aeruginosa PA22 by microdilution method; format: functional; summary of the method: as §5
Pseudomonas aeruginosa [14] = test: Induction of inner membrane permeabilization of Pseudomonas aeruginosa ATCC 27853 at 5 uM after 15 mins by propidium iodide staining-based fluorescence assay relative to control; format: functional
Summary of the method: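 P. aeruginosa ATCC 27853 from TSA colony, overnight in MHB-CA at 37 °C with shaking, diluted 100-fold and grown 4 h to mid-log (OD620 ~0.4–0.5). Suspension (OD600 0.05) with PI (3 mM stock diluted 10^3-fold) plus compound in HEPES (1–10 μM final). Fluorescence ex 540/em 610 nm at 25 °C after 15 min; normalized to CTAB 150 μM (100%) and imipenem (0%).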

Pseudomonas aeruginosa [15] = test: Antibacterial activity against triABC deficient Pseudomonas aeruginosa PA406 by microdilution method; format: functional; summary of the method: as §5
Pseudomonas aeruginosa [16] = test: Antibacterial activity against AAC6'-2A expressing Pseudomonas aeruginosa F03 by microdilution method; format: functional; summary of the method: as §5
Acinetobacter lwoffii [17] = test: Antibacterial activity against Acinetobacter lwoffii ATCC 17925 by microdilution method; format: functional; summary of the method: as §5
Pseudomonas aeruginosa [18] = test: Ratio of MIC for Pseudomonas aeruginosa ATCC 27853 after 9 serial passages to MIC for Pseudomonas aeruginosa ATCC 27853 prior to serial passages; format: functional
Pseudomonas aeruginosa [19] = test: Induction of inner membrane permeabilization of Pseudomonas aeruginosa ATCC 27853 after 15 mins by propidium iodide staining-based fluorescence assay; format: functional
Summary of the method: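 Mid-log P. aeruginosa (OD620 ~0.4–0.5, grown in CA-MHB at 37 °C, 130 rpm) was adjusted to OD600 0.05. A 3 mM propidium iodide stock was diluted 10^3-fold in the suspension. Compounds in HEPES were added at final 1–10 μM. Fluorescence (ex 540/em 610 nm) was read at 25 °C after 15 min stabilization. Values were normalized to 150 μM CTAB (100%) and imipenem (0%).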

Pseudomonas aeruginosa [20] = test: Induction of inner membrane permeabilization of Pseudomonas aeruginosa ATCC 27853 at 150 uM after 15 mins by propidium iodide staining-based fluorescence assay relative to control; format: functional
Pseudomonas aeruginosa [21] = test: Ratio of MIC for Pseudomonas aeruginosa ATCC 27853 after 4 serial passages to MIC for Pseudomonas aeruginosa ATCC 27853 prior to serial passages; format: functional

| Molecule | viability at 24 h, 10 µM [3] [%] | MIC (Staphylococcus aureus [4]) [µg/mL] | MIC (Staphylococcus aureus [5]) [µg/mL] | viability at 24 h, 30 µM [6] [%] | MIC (Klebsiella pneumoniae) [µg/mL] | MIC (Escherichia coli [7]) [µg/mL] | MIC (Pseudomonas aeruginosa [8]) [µg/mL] | MIC (Escherichia coli [9]) [µg/mL] | MIC (Escherichia coli [10]) [µg/mL] | MIC (Staphylococcus aureus [11]) [µg/mL] | MIC (Acinetobacter lwoffii [12]) [µg/mL] | MIC (Pseudomonas aeruginosa [13]) [µg/mL] | MIC (Pseudomonas aeruginosa [15]) [µg/mL] | MIC (Pseudomonas aeruginosa [16]) [µg/mL] | MIC (Acinetobacter lwoffii [17]) [µg/mL] | other results |
| --- | --- | --- | --- | --- | --- | --- | --- | --- | --- | --- | --- | --- | --- | --- | --- | --- |
| GENTAMICIN |  |  |  |  |  |  |  |  |  |  |  |  |  |  |  | Activity (Mus musculus [1]): 88.2%; Activity (Mus musculus [2]): 74.2% |
| CCCCCCCCCO[C@@H]1[C@@H](N)[C@@H](OCC(O)CNCCCN)O[C@H](CN)[C@H]1OCCCCCCCCC (mixture of isomers) | 101 | 2 | 2 | 71.6 | 32 | 8 | 8 | 8 | 4 | 2 | 8 | 8 | 4 | 8 | 2 | Activity (Pseudomonas aeruginosa [14]): 25% |
| NC[C@H]1O[C@H](O[C@H]2[C@H](O)[C@@H](O)[C@H](N)C[C@@H]2N)[C@H](N)[C@@H](OCCCc2ccc3ccccc3c2)[C@@H]1OCCCc1ccc2ccccc2c1 | 87.7 | 0.5 to 1 (≈ 0.759 to 1.52 µM) | 2 to 4 (≈ 3.04 to 6.07 µM) | 66.9 | 64 (≈ 97.1 µM) | 16 to 32 (≈ 24.3 to 48.6 µM) | 4 (≈ 6.07 µM) | 4 to 8 (≈ 6.07 to 12.1 µM) | 2 (≈ 3.04 µM) | 1 to 2 (≈ 1.52 to 3.04 µM) | 32 to 64 (≈ 48.6 to 97.1 µM) | 16 (≈ 24.3 µM) | 4 (≈ 6.07 µM) | 8 (≈ 12.1 µM) | 2 to 4 (≈ 3.04 to 6.07 µM) | Ratio (Pseudomonas aeruginosa [18]): 15 |
| C[C@@H](O)[C@H]1C(=O)N2C(C(=O)O)=C(SCCNC=N)C[C@H]12 [IMIPENEM ANHYDROUS] |  |  |  |  |  |  |  |  |  |  |  |  |  |  |  | Activity (Pseudomonas aeruginosa [19]): 0% |
| CCCCCCCCCO[C@@H]1[C@@H](N)[C@@H](O[C@H]2[C@H](O)[C@@H](O)[C@H](N)C[C@@H]2N)O[C@H](CN)[C@H]1OCCCCCCCCC | 82.7 | 2 (≈ 3.48 µM) | 4 (≈ 6.96 µM) | 48.6 | 16 to 32 (≈ 27.8 to 55.7 µM) | 4 to 8 (≈ 6.96 to 13.9 µM) | 8 to 16 (≈ 13.9 to 27.8 µM) | 4 to 8 (≈ 6.96 to 13.9 µM) | 2 to 4 (≈ 3.48 to 6.96 µM) | 4 (≈ 6.96 µM) | 32 (≈ 55.7 µM) | 8 to 16 (≈ 13.9 to 27.8 µM) | 8 to 16 (≈ 13.9 to 27.8 µM) | 8 to 16 (≈ 13.9 to 27.8 µM) | 2 to 4 (≈ 3.48 to 6.96 µM) | Activity (Pseudomonas aeruginosa [14]): 25% |
| Hexadecyltrimethylammonium bromide |  |  |  |  |  |  |  |  |  |  |  |  |  |  |  | Activity (Pseudomonas aeruginosa [20]): 100% |
| O=C(O)c1cn(C2CC2)c2cc(N3CCNCC3)c(F)cc2c1=O [CIPROFLOXACIN] |  |  |  |  |  |  |  |  |  |  |  |  |  |  |  | Ratio (Pseudomonas aeruginosa [21]): 15 |
| CCCCCCCCCO[C@@H]1[C@@H](N)[C@@H](OCC(O)CNCCO)O[C@H](CN)[C@H]1OCCCCCCCCC (mixture of isomers) | 99.1 | 1 to 2 | 4 | 10.1 | 8 | 4 to 8 | 8 | 4 to 8 | 8 | 1 to 2 | 4 to 8 | 8 | 8 | 8 | 2 |  |
